# ChEMBL document CHEMBL1155916, “Fluorinated phenylcyclopropylamines. Part 5: Effects of electron-withdrawing or -donating aryl substituents on the inhibition of monoamine oxidases A and B by 2-aryl-2-fluoro-cyclopropylamines” (Bioorg Med Chem, 2008)
# Assays:
# [1] = target: T1, Amine oxidase [flavin-containing] A (Homo sapiens, UniProt P21397); assay: Inhibition of human recombinant MAOA
# T1 sequence (P21397 whole entry): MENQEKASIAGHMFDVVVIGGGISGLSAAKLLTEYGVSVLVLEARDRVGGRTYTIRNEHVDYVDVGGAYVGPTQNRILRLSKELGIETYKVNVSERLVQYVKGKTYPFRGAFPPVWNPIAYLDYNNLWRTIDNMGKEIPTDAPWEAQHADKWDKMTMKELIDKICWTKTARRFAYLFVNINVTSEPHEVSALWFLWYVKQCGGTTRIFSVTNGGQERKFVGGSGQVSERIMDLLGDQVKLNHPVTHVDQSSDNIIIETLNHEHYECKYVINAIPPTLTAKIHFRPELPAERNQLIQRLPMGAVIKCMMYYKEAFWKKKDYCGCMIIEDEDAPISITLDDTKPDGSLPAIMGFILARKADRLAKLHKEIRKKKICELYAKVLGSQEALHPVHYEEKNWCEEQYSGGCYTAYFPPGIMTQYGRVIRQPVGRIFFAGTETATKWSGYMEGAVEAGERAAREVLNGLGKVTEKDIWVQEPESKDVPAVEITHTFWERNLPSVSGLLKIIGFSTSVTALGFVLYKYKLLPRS
# In short: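 Recombinant human mitochondrial MAO A, desalted into 50 mM K phosphate pH 7.2 with 0.8% octyl-glucoside. Enzyme (4.4 µg) preincubated 10 min at 10 °C with varying inhibitor concentrations (DMSO) in substrate-free mix: 50 mM K phosphate pH 7.2, 0.5% reduced Triton X-100, 6% DMSO.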
# [2] = target: T2, Amine oxidase [copper-containing] 3 (Rattus norvegicus, UniProt O08590); assay: Inhibition of rat CAO
# T2 sequence (O08590 whole entry): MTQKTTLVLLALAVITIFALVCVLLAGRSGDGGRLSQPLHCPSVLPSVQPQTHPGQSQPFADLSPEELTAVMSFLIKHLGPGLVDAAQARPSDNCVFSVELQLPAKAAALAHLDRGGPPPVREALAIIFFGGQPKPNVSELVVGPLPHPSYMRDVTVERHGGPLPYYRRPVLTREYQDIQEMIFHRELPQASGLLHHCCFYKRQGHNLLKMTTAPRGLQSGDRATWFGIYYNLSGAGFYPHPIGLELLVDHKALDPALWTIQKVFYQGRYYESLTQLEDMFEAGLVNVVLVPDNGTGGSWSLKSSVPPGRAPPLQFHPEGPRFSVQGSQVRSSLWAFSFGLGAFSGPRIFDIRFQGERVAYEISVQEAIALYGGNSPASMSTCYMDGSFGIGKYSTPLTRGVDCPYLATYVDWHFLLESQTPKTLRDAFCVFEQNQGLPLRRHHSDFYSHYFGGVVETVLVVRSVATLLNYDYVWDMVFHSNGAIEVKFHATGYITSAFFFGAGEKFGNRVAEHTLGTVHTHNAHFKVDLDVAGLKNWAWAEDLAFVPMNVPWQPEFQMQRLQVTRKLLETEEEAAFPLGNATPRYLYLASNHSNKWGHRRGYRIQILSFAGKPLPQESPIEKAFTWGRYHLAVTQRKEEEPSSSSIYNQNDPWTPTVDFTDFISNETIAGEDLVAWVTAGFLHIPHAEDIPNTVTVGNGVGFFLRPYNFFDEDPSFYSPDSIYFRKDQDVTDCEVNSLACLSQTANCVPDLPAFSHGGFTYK
# Homo sapiens [3] = species on record: Homo sapiens; assay: Selectivity for human recombinant MAOA over human recombinant MAOB
# [4] = Inhibition of tyramine oxidase
# [5] = Dissociation constant, pKa by titrimetric method; format: physicochemical
# In short: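 Titration in 0.1 M KNO₃ at 21 °C.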
# [6] = target: T3, Amine oxidase [flavin-containing] B (Homo sapiens, UniProt P27338); assay: Inhibition of human recombinant MAOB
# T3 sequence (P27338 whole entry): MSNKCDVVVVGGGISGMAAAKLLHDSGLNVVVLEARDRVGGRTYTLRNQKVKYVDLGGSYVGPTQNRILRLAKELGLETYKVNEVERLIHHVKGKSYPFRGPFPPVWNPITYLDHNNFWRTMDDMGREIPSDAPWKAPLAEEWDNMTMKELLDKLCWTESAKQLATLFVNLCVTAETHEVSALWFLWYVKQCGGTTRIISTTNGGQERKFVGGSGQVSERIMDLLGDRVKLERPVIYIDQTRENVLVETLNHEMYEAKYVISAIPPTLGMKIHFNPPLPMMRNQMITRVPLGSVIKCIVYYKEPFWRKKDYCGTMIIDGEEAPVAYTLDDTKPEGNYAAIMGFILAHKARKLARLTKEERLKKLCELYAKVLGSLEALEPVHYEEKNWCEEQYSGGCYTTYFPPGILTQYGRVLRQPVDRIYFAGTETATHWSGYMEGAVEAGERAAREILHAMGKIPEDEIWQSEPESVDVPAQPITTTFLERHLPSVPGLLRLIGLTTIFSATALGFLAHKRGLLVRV
# In short: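 Recombinant human mitochondrial MAO B was gel-filtered into 50 mM K phosphate pH 7.2 with 0.8% octyl-glucoside. Enzyme (7.0 µg) was held 10 min at 10 °C with varying inhibitor concentrations (DMSO) in 0.1 M K phosphate pH 7.2, 6% DMSO, without substrate. The reaction was started with 1 mM benzylamine, and benzaldehyde formation was read at 250 nm at 25 °C.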
# Homo sapiens [7] = species on record: Homo sapiens; assay: Selectivity for human recombinant MAOB over human recombinant MAOA
# [8] = Lipophilicity, log D at pH 7.4; format: physicochemical; conditions: buffer
# Homo sapiens [9] = species on record: Homo sapiens; assay: Selectivity for human recombinant MAOA over human recombinant MAOB
Structure (SMILES),IC50 ([1]; read-out: IC50),pKa [5],IC50 [6],Ratio IC50 (Homo sapiens [7]),logD [8],Ratio IC50 (Homo sapiens [9]),also measured
COc1ccc(/C(=C\F)CN)cc1OC,,,,,,,Ki [1]: 231 µM; IC50 [2]: 0.006 µM; Ratio Ki (Homo sapiens [3]): 100
NC[C@@]1(c2ccccc2)C[C@@H]1F,320 µM,,,,,,IC50 [4]: 12 µM
N[C@]1(c2ccccc2)C[C@]1(F)c1ccccc1 (racemic),10 µM,5.8,20 µM,2,,,
N[C@@H]1C[C@]1(F)c1ccc(F)cc1 (relative stereo),270 µM,6.88,10 µM,,2.14,27,
N[C@H]1C[C@]1(F)c1ccc(F)cc1 (relative stereo),3.6 µM,7.31,4.9 µM,1.4,1.6,,
N[C@H]1C[C@]1(F)c1ccccc1 (relative stereo),12 µM,,6.4 µM,,1.53,2,
N[C@@H]1C[C@@H]1c1ccccc1 (relative stereo),,8.47,,,1.41,,
COc1ccc([C@@]2(F)C[C@@H]2N)cc1OC (relative stereo),47 µM,7.4,230 µM,4.9,0.58,,
COc1ccc([C@@]2(F)C[C@H]2N)cc1OC (relative stereo),,,470 µM,,,,IC50 [1]: Not Active
N[C@@]1(c2ccccc2)C[C@@H]1F (relative stereo),,,,100,,,

# Now from value to compound, other results behind:
IC50 ([1]; read-out: IC50),pKa [5],IC50 [6],Ratio IC50 (Homo sapiens [7]),logD [8],Ratio IC50 (Homo sapiens [9]),Structure (SMILES),also measured
76 µM,6.6,7.1 µM,,3.13,10.7,N[C@@H]1C[C@]1(F)c1ccc(C(F)(F)F)cc1 (relative stereo),
230 µM,7.04,30 µM,,,7.7,Cc1ccc([C@@]2(F)C[C@H]2N)cc1 (relative stereo),
89 µM,6.81,4.8 µM,,2.66,18.5,N[C@@H]1C[C@]1(F)c1ccc(Cl)cc1 (relative stereo),
14 µM,7.5,5.1 µM,,,2.8,COc1ccc([C@@]2(F)C[C@@H]2N)cc1 (relative stereo),
1.6 µM,7.19,3.7 µM,2.3,2.23,,N[C@H]1C[C@]1(F)c1ccc(Cl)cc1 (relative stereo),
0.8 µM,7,5.4 µM,6.8,2.66,,N[C@H]1C[C@]1(F)c1ccc(C(F)(F)F)cc1 (relative stereo),
13 µM,7.41,13 µM,1,1.83,,Cc1ccc([C@@]2(F)C[C@@H]2N)cc1 (relative stereo),
,,18 µM,,,,COc1ccc([C@@]2(F)C[C@H]2N)cc1 (relative stereo),Activity ([1]; human): Not Active
65 µM,,19 µM,,1.78,3.4,N[C@@H]1C[C@]1(F)c1ccccc1 (stereo in doubt),
